From the array DNA melting data of Ke et al. (doi:10.1101/2024.01.08.574731)

Tests used:
[1] = melting temperature; fluorescence melt of hairpins on a sequencing array, two-state fit, raised by 9.35 °C to match UV melts; conditions: sodium 0.088 M
Procedure, shortened: (§1)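 Bootstrapped two-state fits yielded melting temperature and folding enthalpy for library hairpins. Cy3 fluorescence, with annealed Cy3 and quencher oligos, was imaged on a sequenced MiSeq flow cell in 50 mM Na-HEPES pH 8.0, 25 mM NaCl in 2.5 °C steps up to 60 °C, and normalised to pre-quench Cy3 and to control constructs. Four replicates were combined by inverse variance, and fitted temperatures were raised by 9.35 °C to match UV melts.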

[2] = folding enthalpy; higher = less favourable; fluorescence melt of hairpins on a sequencing array, two-state fit; conditions: sodium 0.088 M
Procedure, shortened: as §1

Sequence | Tm [1] [°C] | folding enthalpy [2] [kcal/mol]
GAGGGGGGAAACCCCTTC ((.((((....)))).)) | 53.5 | -12.5
GCGTAGCGAAAGCCAGGC ((.(.((....)).).)) | 31.1 | -5.07
GATCTCTGTAGAGATC ((((((....)))))) | 56.5 | -44.1
GATCCGAATACGGATC ((((((....)))))) | 57.5 | -38.6
GTCCGCGAAAGCGGTGAC ((((((....)))..))) | 41 | -8.67
GTAGGCGAAAGCCATAC ((((((....))).))) | 43.8 | -11.2
GATACCGAAAGGTCAATC ((((((....)))..))) | 21.7 | -8.3
GGCCAGGGAAACCTAGCC (((.(((....))).))) | 43.2 | -28.4
GGTGCCGAAAGGCCACC ((((((....))).))) | 60.4 | -18.2
GATCCCAGGCGGGATC ((((((....)))))) | 61.1 | -34
GATCACCTCCGTGATC ((((((....)))))) | 55 | -32.5
GTGGTCGGAAACGACCGC (.(((((....))))).) | 63 | -17.8
GACTGTCCGAAAGGAGTC (((..(((....)))))) | 36.1 | -14.6
GTTAGGCCGAAAGGCAAC (((..(((....)))))) | 32.1 | -9.31
GATCGCCGGTGCGATC ((((((....)))))) | 66 | -35.1
GCGGTTGACCGC ((((....)))) | 63.9 | -24.7
GCACCGGGAAACCGGCGC ((.((((....)))).)) | 59.6 | -41.3
GTCAGCGAAAGCTGCGAC ((((((....)))..))) | 55.2 | -11.8
GCGAGCGAAAGCTGGCGC ((((((....)))..))) | 68.7 | -25
GCCAGGCGAAAGCTGGGC (((..((....))..))) | 62.9 | -27.1
GTAGTACGAAAGTATTAC (((.(((....))).))) | 41.5 | -31.3
GGAGTACCGAAAGGTTCC (((..(((....)))))) | 36.3 | -15
GCGTGGGGAAACCCATGC ((.((((....)))).)) | 57.9 | -42.3

Sequence | Tm [1] [°C] | folding enthalpy [2] [kcal/mol]
GCTCCCCCGAAAGGGAGC (((..(((....)))))) | 66.1 | -29.4
GTAACGCGAAAGCGGTAC (((.(((....))).))) | 65.3 | -27.1
GATCACTGTTGTGATC ((((((....)))))) | 57.5 | -31.8
GGAGTACGAAAGTAATCC (((.(((....))).))) | 51.4 | -31
GATCATTATTATGATC ((((((....)))))) | 47.5 | -32.2
GCATGAGAAATCATGC ((((((....)))))) | 56.4 | -38.7
GCTCAGCGAAAGCCGGGC ((.(.((....)).).)) | 45.4 | -17.1
GAGCCCGAAAGGGAACTC ((((((....)))..))) | 47.5 | -16.4
GGAATAACGAAAGTTTCC (((..(((....)))))) | 32.5 | -14.8
GATCTCTGCGGAGATC ((((((....)))))) | 55.9 | -43.7
GTTCGGCGAAAGCCAAAC (((.(((....))).))) | 46.5 | -15.5
GCTCACGGAAACGTAAGC (((.(((....))).))) | 41.8 | -27.3
GGCAGCGAAAGCTGGGCC ((((((....)))..))) | 52 | -13.1
GGTGCTGGAAACGGCATC (.(((.(....).))).) | 44.2 | -25.4
GCATGAGGAAACTTGTGC (((..((....))..))) | 35.9 | -26.6
GAACCCCGAAAGGGTTTC (((.(((....))).))) | 47.8 | -16.2
GCGTCGCGAAAGCGGAGC ((..(((....)))..)) | 67.5 | -27.6
GAGTCCGCGAAAGCGCTC (((..(((....)))))) | 24.8 | -7.6
GGAACCGAAAGGTGTCC ((((((....))).))) | 47.5 | -17.7
CGTACGGAAACGTACACG ((((((....)))..))) | 39.9 | -11.5
GCAGGGCGAAAGCCCAGC ((.((((....)))).)) | 68.2 | -19.5
CGTGATCGGAAACGAACG (((..(((....)))))) | 28.6 | -8.71
GAGTTTGCGAAAGCACTC (((..(((....)))))) | 34.1 | -15.2

Sequence | Tm [1] [°C] | folding enthalpy [2] [kcal/mol]
GATCGGGGTGCCGATC ((((((....)))))) | 59.3 | -52.3
GCTTCCGGAAACAGAAGC (((((.(....).))))) | 41.9 | -30.6
GCTCCGCGAAAGCGAAGC (((.(((....))).))) | 56.4 | -29
GCCGAGCGAAAGCCGGGC (((..((....))..))) | 67.2 | -13.3
GATCTCGAATGAGATC ((((((....)))))) | 57.5 | -39.5
GAACGCGGAAACGCGTCC (.(((((....))))).) | 47.8 | -9.64
GATCTGCACGCAGATC ((((((....)))))) | 58.8 | -33.1
GGGCTACGAAAGTATCCC (((.(((....))).))) | 48.4 | -29.9
GAACACGAAAGTGGTTC ((((((....))).))) | 47.1 | -18.6
GATCCGGCCACGGATC ((((((....)))))) | 67.5 | -41.6
GCTTGTGGAAACACGAGC (((.(((....))).))) | 54.5 | -37.8
GAGGCAGAAATGCCTC ((((((....)))))) | 60.7 | -37.8
GGTGGAGGAAACTCCGCC ((.((((....)))).)) | 57.8 | -46
GCAACTGAAAAGTTGC ((((((....)))))) | 62.5 | -36.6
GCGATAGGTCGC ((((....)))) | 51.4 | -24.5
GTAAGCGGAAACACTTAC (((((.(....).))))) | 35.6 | -29.8
CGTCCGGAAACGGCGACG ((((((....)))..))) | 46.7 | -13.6
GCGTAGCGAAAGCAATGC ((.(.((....)).).)) | 35.8 | -7.98
GGAAAGCGAAAGCTGTCC (((.(((....))).))) | 53.9 | -23.8
GTCTACCGAAAGGTGGAC (((.(((....))).))) | 60.6 | -41.5
GGGGGTCGAAAGACACCC (((.(((....))).))) | 67.4 | -35.5
GCTTCGCGAAAGCTTAGC (((..((....))..))) | 50.2 | -15.2
GTAGACGAAAGTCGTAC ((((((....))).))) | 49.9 | -23.6

Sequence | Tm [1] [°C] | folding enthalpy [2] [kcal/mol]
CCTACGAAAGTAGG (((((....))))) | 57 | -20.4
GCATGAGGAAACTTATGC ((((.((....)).)))) | 44.2 | -34.7
GATCCGCAGACGGATC ((((((....)))))) | 60.8 | -36.3
GACAGGGAAACCTGTC ((((((....)))))) | 58.9 | -37.8
GATCGTTGGGACGATC ((((((....)))))) | 59 | -36.7
GATGGCGGAAACGCTATC (((.(((....))).))) | 52 | -27.2
GCATTCGGAAACGAATAC (.(((((....))))).) | 37 | -19.8
GATCGTGCCGACGATC ((((((....)))))) | 56.4 | -49.2
GATCACACTGTGATC ((((((...)))))) | 55.6 | -41.8
GTCCCGGGAAACTGGGAC (((((.(....).))))) | 60 | -37.2
GAAAGGGGAAACCCTTCC (.(((((....))))).) | 32.1 | -19.7
CGTACGGAAACGTGGACG ((((((....)))..))) | 35.2 | -15.1
GCCGTCCCGAAAGGGGGC (((..(((....)))))) | 49.4 | -17
GATCTCCTAAGAGATC ((((((....)))))) | 53.6 | -42.6
GGATGCGAAAGCAAATCC ((((((....)))..))) | 47.1 | -21
GGGTAGGGAAACCTGCTC (.(.(((....))).).) | 36.5 | -14.8
GACTTAGGAAACTAAGTC (((((((....))))))) | 53.8 | -37.3
GCTACGTCGAAAGACAGC (((..(((....)))))) | 36.4 | -16.2
GTGACAGCGAAAGCTCAC (((..(((....)))))) | 41.4 | -21.6
GACTCCGAAAGGACAGTC ((((((....)))..))) | 37.9 | -19.2
GTAGCCGAAAGGCTTAC ((((((....))).))) | 43.1 | -10.3
GGGCACTCGAAAGAGCCC (((..(((....)))))) | 50.9 | -31.1
GATCCGGCTCGGATC ((((((...)))))) | 59.7 | -39.6
